Laboratory results: ChEMBL document CHEMBL1136943, “Nocathiacin analogs: Synthesis and antibacterial activity of novel water-soluble amides” (Bioorg Med Chem Lett, 2009)
pIC50: −log10 of the molar value. ≈ marks a conversion by molar mass, not a printed value.

Key:
[1] = system: Staphylococcus aureus; test: Antibacterial activity against Staphylococcus aureus MB2865 in liquid culture by turbidity method; type: functional
Outline: (§1)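 MIC is the lowest concentration giving 100% inhibition of bacterial growth in liquid culture, read by turbidity.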

[2] = system: Streptococcus pneumoniae; test: Antibacterial activity against Streptococcus pneumoniae CL2883 in liquid culture by turbidity method; type: functional; outline: as §1
[3] = system: Enterococcus faecalis; test: Antibacterial activity against Enterococcus faecalis C21560 in liquid culture by turbidity method; type: functional; outline: as §1
[4] = system: Staphylococcus aureus; test: Antibacterial activity against Staphylococcus aureus infected in mouse model assessed as reduction of >= 2 log 10 cfu kidney burden; type: functional
Outline: (§2)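 Systemic S. aureus infection mouse model (SATOA). Compounds were given iv; […]. Kidney bacterial burden (cfu) was compared with untreated control. ED99 is the dose giving a reduction of at least 2 log10 cfu in kidney burden.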

[5] = system: Staphylococcus aureus; test: Antibacterial activity against Staphylococcus aureus infected in mouse model assessed as reduction of kidney burden at 0.5 mg/kg, iv relative to control; type: functional; outline: as §2
[6] = molecular target: T1, Type-2 angiotensin II receptor (Homo sapiens, UniProt P50052); test: Inhibition of AT2 receptor
T1 sequence (P50052 whole entry): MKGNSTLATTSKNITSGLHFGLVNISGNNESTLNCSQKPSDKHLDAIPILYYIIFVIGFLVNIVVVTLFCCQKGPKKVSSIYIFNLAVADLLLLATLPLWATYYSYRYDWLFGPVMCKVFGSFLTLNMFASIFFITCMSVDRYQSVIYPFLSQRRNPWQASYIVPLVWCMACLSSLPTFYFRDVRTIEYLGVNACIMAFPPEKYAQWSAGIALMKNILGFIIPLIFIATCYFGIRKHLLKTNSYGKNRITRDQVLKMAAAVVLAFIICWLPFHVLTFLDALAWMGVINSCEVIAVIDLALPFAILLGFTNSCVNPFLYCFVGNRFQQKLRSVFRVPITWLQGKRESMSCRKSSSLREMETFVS
Outline: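 AT2 IC50 derived from four dose levels per compound, following a published protocol.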

[7] = system: Staphylococcus aureus; test: Antibacterial activity against Staphylococcus aureus infected in mouse model assessed as reduction of kidney burden iv relative to control

MIC [1] [µg/mL] | MIC [2] [µg/mL] | MIC [3] [µg/mL] | pIC50 [6] | Compound | ED99 [4] [mg/kg] | Activity [5] | Activity [7]
0.015 (≈ 9.94 nM) | 0.00095 (≈ 0.63 nM) | 0.12 (≈ 79.5 nM) | > 8.00 | CO/C(C)=C1/NC(=O)[C@H]([C@@H](C)O)NC(=O)c2csc(n2)-c2cc(O)c(-c3nc(C(=O)NCCCN4CCN(C)CC4)cs3)nc2-c2csc(n2)[C@@H]2COC(=O)c3c4c5c(cccc5n3O)COC(=O)[C@@H](O[C@H]3C[C@](C)(O)[C@H](N(C)C)[C@H](C)O3)[C@@H](OC4)[C@H](NC(=O)c3csc1n3)c1nc(cs1)C(=O)N2 | 0.13 | 5.8 | 
0.011 (≈ 7.35 nM) | 0.007 (≈ 4.68 nM) | 0.016 (≈ 10.7 nM) | 6.59 | CO/C(C)=C1/NC(=O)[C@H]([C@@H](C)O)NC(=O)c2csc(n2)-c2cc(O)c(-c3nc(C(=O)NCCCN4CCOCC4)cs3)nc2-c2csc(n2)[C@@H]2COC(=O)c3c4c5c(cccc5n3O)COC(=O)[C@@H](O[C@H]3C[C@](C)(O)[C@H](N(C)C)[C@H](C)O3)[C@@H](OC4)[C@H](NC(=O)c3csc1n3)c1nc(cs1)C(=O)N2 | 0.24 |  | 4.68
